High-throughput results from PubChem BioAssay.
ARNT TACC3 PPI: disrupts binding between human ARNT and TACC3; Q9Y6A5; AlphaScreen His-ARNT PAS-B/GST-TACC3 binding, luminescence; TACC3 fragment carries E629A point mutation; inhibition, % at 9.99 µM; 390,000 tested, 0.66% active; AID 623870;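 active = mean inhibition of replicates at least 50% and at least half of replicates each reaching 50%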;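 also: 0% = complete ARNT plus TACC3 wells and 100% = ARNT alone without TACC3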
Mot1-301 SUMO: SUMOylation pathway inhibition by Mot1-301 growth rescue | S. cerevisiae Mot1-301 growth rescue, ATP luminescence, 38.5C; percent above DMSO median, 100 means doubled | growth rescue, % at 18.8 µM | 320,000 tested, 1% active | AID 2716;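 active = every valid replicate shows activation above 250% relative to neutral control wells; inactive = the rest, any valid replicate at or below 250%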;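 also: OY570 slx delta 5 strain wells were the positive control but not used for scaling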
RTF Ca sens act: cardiac RTF calcium sensitization; activation, % at 7.2 µM; IANBD-labeled TnC RTF fluorescence at EC20 calcium; 0% EC20 calcium, 100% full calcium; P19429+P45379; 340,000 tested, 0.24% active;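 active = activation above the mean over all tested compounds plus 3 SD, cut at about 30% in these data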;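 also: rise in fluorescence read as greater calcium sensitivity of cardiac thin filaments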
UCH37 inh: blocks the human deubiquitinase UCH37 | Q9Y5K5 | purified proteasome/UCH37, Ub-AMC cleavage fluorescence | 330,000 tested, 0.33% active | inhibition, % (test concentration not listed);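 active = mean inhibition over replicate wells above about 20%, limit read from the data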;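 also: 0% = compound-free wells with enzyme and 100% = wells lacking proteasome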
Target sequence (Q9Y5K5 whole entry, looked up): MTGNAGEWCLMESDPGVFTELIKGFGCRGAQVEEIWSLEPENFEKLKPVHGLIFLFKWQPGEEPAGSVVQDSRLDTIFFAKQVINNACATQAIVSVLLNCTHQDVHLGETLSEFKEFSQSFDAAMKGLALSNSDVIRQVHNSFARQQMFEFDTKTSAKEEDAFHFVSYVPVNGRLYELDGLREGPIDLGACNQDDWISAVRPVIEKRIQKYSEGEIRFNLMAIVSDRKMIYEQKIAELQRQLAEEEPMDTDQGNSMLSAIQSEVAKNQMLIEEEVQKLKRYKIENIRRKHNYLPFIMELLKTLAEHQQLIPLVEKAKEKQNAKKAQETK
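assay system = human UCH37 enzyme supplied as purified proteasome complex | amount = proteasome at 0.15 nM in the dispensed enzyme solution | schedule = 30 min compound-proteasome preincubation then 25 min substrate reaction, room temperature | measured by = fluorescence, ex 355 nm, em 460 nm | benchmarks = no-proteasome wells (full inhibition) and compound-free wells (no inhibition)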
RTF Ca sens inh: cardiac RTF calcium desensitization; P19429+P45379; inhibition, % at 7.15 µM; IANBD-labeled cardiac RTF, Ca2+ fluorescence; 340,000 tested, 0.12% active;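 active = inhibition above the mean inhibition of all tested compounds plus 3 SD, cut at about 17% in these data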;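 also: assay run at fixed EC70 calcium of 1.6 mM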
Efflux pump inh: antifungal efflux pump inhibition, Nile Red retention; S. cerevisiae Candida pump triplex; inhibition, % at 10 µM; 330,000 tested, 0.44% active;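 active = plate passing quality check with inhibition over a set limit, or well fluorescence over plate mean plus 4 SD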;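 also: Nile Red retained in pooled yeast measured as flow cytometry median fluorescence; 0% = buffer negative control and 100% = Enniatin B positive control; higher means more Nile Red kept so more efflux inhibition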
Mot1 SUMO dose: inhibits SUMO pathway, affecting Mot1-301 yeast growth. shares compounds with Mot1-301 SUMO. S. cerevisiae Mot1-301 galactose growth, ATP luminescence, 24 h; -100 = growth of slx-deleted rescue strain. growth activity, percent, % at 42 µM. 2,300 tested, under 10 active. AID 493004;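 active = Signal drops as the depositor expects, and the fitted half-maximal dose is no more than ten times the top valid tested dose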;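 also: more negative values mean stronger growth rescue toward the control strain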
The depositor's hits bear a star; · = not tested or not shown; + = active, no number. Sampled rows, rich in hits. Any-hit rate of the full collection: about 2.1%.

SMILES	ARNT TACC3 PPI	Mot1-301 SUMO	RTF Ca sens act	UCH37 inh	RTF Ca sens inh	Efflux pump inh	Mot1 SUMO dose
COC(=O)C1CN(C#N)N(c2ccc(Cl)cc2)C12c1ccccc1-c1ccccc12 (stereo not given)	·	792.2*	-4.1	8.8	-6.8	0.1	-1.6
O=C(CSC1c2ccccc2-c2ccccc21)NN=Cc1ccccc1O	·	·	·	-4.1	·	·	·
NC(=NN=Cc1ccc(O)cc1O)N[N+](=O)[O-]	·	·	·	17.5	·	·	·
O=[N+]([O-])c1ccccc1CN1CC=C(c2ccc(F)cc2)CC1	5.3	+	0.6	3.6	0.4	0.2	0.8
Cc1sc(-n2c(C)cc(C=C3C(=O)NC(=O)NC3=O)c2C)c(C#N)c1C	·	486.3*	·	-42.2	·	0.3	-0.2
C[n+]1c(-c2ccccc2)cc(CCCCc2cc(-c3ccccc3)[n+](C)c(-c3ccccc3)c2)cc1-c1ccccc1	17.9	368.5*	-5.9	-3.3	5.1	0.1	-0.6
Cc1cccc(N/N=C/c2c(O)[nH]c(=S)[nH]c2=O)c1	20.3	376.3*	2.3	·	-0.7	·	0.1
CCOC(=O)c1ccc(N=Cc2c(O)n(-c3ccccc3F)c(=S)[nH]c2=O)cc1	-2.7	-1.9	5.4	1.3	-18.3	0.2	·
C[C@H]1CN([C@@H](C)CO)C(=O)CCCn2cc(nn2)CO[C@@H]1CN(C)C(=O)Oc1ccc2ccccc2c1	3.6	·	·	·	·	·	·
COc1ccccc1CC1C(=NO)C2CCN1CC2 (stereo not given)	·	·	·	2.8	·	·	·
CC1CN=C(NCc2ccccc2)S1 (stereo not given)	-0.5	679.5*	0.9	1.1	1.6	-0.2	0.1
O=c1[nH]c(O)c(N=Nc2cc([N+](=O)[O-])ccc2O)c(=O)[nH]1	56.6*	648.6*	-6.2	22.7*	1.9	-0.1	0.2
COC(=O)[C@@H]1[C@@H](CO)[C@@H]2Cn3c(cccc3=O)[C@H]1N2C(=O)C1CCCC1	-11.1	·	·	·	·	·	·
O=c1c2ccccc2nc(-c2ccccc2)n1-c1ccccc1	-0.4	-0.4	8.6	-0.9	-7.2	-0.1	·
COc1ccc(/C=C(\C#N)C(=O)c2cccn2C)cc1	-1.9	396.1*	-3.2	5.7	-5.8	0.1	0.0
Cc1c(C(=O)Nc2ccccc2)cc(-c2ccccc2)n1CCCN1CCOCC1	·	-6.4	·	2.1	·	-0.2	·
COc1ccc(OC)c(-n2c(O)c(/C=C3\C=Nc4ccccc43)c(=O)[nH]c2=O)c1	-7.2	-7.0	-0.1	·	-8.8	-0.2	·
CCCCC(=O)N/N=C/c1c(O)n(CCc2ccccc2)c(=O)[nH]c1=O	·	-17.4	·	4.8	·	0.1	·
Cc1ccc(-c2cc(-c3ccc(C)cc3)[n+](-c3ccc(C(=O)O)cc3)c(-c3ccc(C)cc3)c2)cc1	1.3	16.2	2.6	-13.3	5.3	0.0	·
Cc1ccc(O)c(C)c1	·	388.9*	0.9	-1.1	-4.8	0.1	1.2
COC(=O)c1cn(C(=O)c2cccc3ccccc23)c2ccccc12	-3.1	490.0*	-5.1	6.0	5.0	-0.2	-0.6
Cc1cccc(N=Nc2ccc(N(C)C)cc2)c1	-4.5	735.6*	-4.5	3.2	-9.5	0.3	0.5
Cn1cc(C(=O)Cc2ccccc2)c2ccccc21	-7.0	671.3*	-1.1	5.4	3.7	-0.3	0.6
NC(=NCCCC(NC(=O)CNC(=O)c1ccccc1)C(=O)O)N[N+](=O)[O-] (stereo not given)	·	·	·	3.7	·	·	·
COc1ccc(N/N=C/c2c(O)n(-c3ccc(C)c(C)c3)c(=O)[nH]c2=O)cc1	29.2	42.7	3.5	3.5	-13.3	-0.3	·
CC(=NCCCn1ccnc1)c1c(O)n(-c2ccccc2)c(=O)[nH]c1=O	10.6	-11.8	10.2	4.0	2.8	0.1	·
COC(=O)[C@@H]1[C@@H](CO)[C@@H]2Cn3c(ccc(/C=C/c4ccccc4)c3=O)[C@H]1N2C(=O)C1CC1	-3.4	·	·	·	·	·	·
OC[C@@H](O)CCl	·	360.1*	·	-1.5	·	-0.1	0.3
O=C(N/N=C/c1c(O)n(Cc2ccccc2)c(=O)[nH]c1=O)c1ccncc1	·	-6.9	·	-8.4	·	0.0	·
